The values below come from ChEMBL document CHEMBL1157729, “Structure-activity relationship and mechanism of action studies of manzamine analogues for the control of neuroinflammation and cerebral infections” (J Med Chem, 2010).

The structures appear in SMILES notation.

A word on the inhibition in vivo: it is the change of the read-out against control, counted positive when it falls.

What all share (type): functional
In assay [1] the test system is Plasmodium berghei. In words: Antiplasmodial activity against Plasmodium berghei NK65 infected in Swiss Webster mice (Mus musculus) assessed as average parasitaemia at 1.1 mg/kg, perorally administered 1 day after infection for 3 days measured after 10 days post infection. The conditions noted are these: route oral.
Assay [2] relates to Plasmodium berghei. Description: Antiplasmodial activity against Plasmodium berghei NK65 infected in Swiss Webster mice (Mus musculus) assessed as average parasitaemia at 5 mg/kg, perorally administered 1 day after infection for 3 days measured after 10 days post infection. The conditions noted are these: route oral.
The test system of assay [3] is HeLa. In words: Cell cycle arrest in human HeLa cells assessed as increase in G0/G1 phase accumulation at 5 uM after 24 hrs by FACS analysis. (Flow cytometry measures light scatter and fluorescence of single cells or particles in a stream.)
Assay [4] deals with Plasmodium berghei. In words: Antiplasmodial activity against Plasmodium berghei NK65 infected in Swiss Webster mice (Mus musculus) assessed as inhibition of parasitaemia at 10 mg/kg, perorally administered 1 day after infection for 3 days measured after 5 days post infection. The conditions noted are these: route oral. The procedure, abridged:
(§1)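 Male Swiss Webster mice (18-20 g, ≥5/group) inoculated i.p. with 2×10^7 P. berghei NK-65 parasitized RBC; oral dosing (100 μl, SSV or dilute HCl vehicle) once daily for 3 days from day 1; Giemsa-stained tail blood smears days 5–28; inhibition is % decrease versus untreated controls on day 5.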

Assay [5] has as its system Plasmodium berghei. Description: Antiplasmodial activity against Plasmodium berghei NK65 infected in Swiss Webster mice (Mus musculus) assessed as inhibition of parasitaemia at 1.1 mg/kg, perorally administered 1 day after infection for 3 days measured after 5 days post infection. The conditions noted are these: route oral. The procedure, abridged:
as §1

In assay [6] the test system is Plasmodium berghei. Description: Antiplasmodial activity against Plasmodium berghei NK65 infected in Swiss Webster mice (Mus musculus) assessed as parasitaemia cure at 3.3 mg/kg, perorally administered 1 day after infection for 3 days measured after 28 days post infection. The settings on record: route oral. The procedure, abridged: (§2)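 Male Swiss Webster mice (18-20 g), at least 5 per group, inoculated i.p. with 2×10^7 P. berghei NK-65 parasitized red cells from a donor mouse. Oral dosing (100 μl, in SSV or dilute HCl) from day one after infection, three-day modified Peters suppressive schedule. Giemsa-stained tail blood smears from day 5 through day 28. Inhibition is % parasitemia drop on day 5 versus untreated controls. Cure means no parasitemia through day 28.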

Assay [7] has as its system Plasmodium berghei. In words: Antiplasmodial activity against Plasmodium berghei NK65 infected in Swiss Webster mice (Mus musculus) assessed as parasitaemia cure at 200 mg/kg, perorally administered 1 day after infection measured after 28 days post infection. The settings on record: Plasmodium berghei, NK65, route oral. An outline of the steps:
(§3)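 Male Swiss Webster mice (18-20 g), at least 5 per group, were inoculated ip with 2×10^7 P. berghei NK-65-parasitized red cells from a donor mouse and given a single oral dose (100 μl). Stock was made in SSV or 0.1 M HCl and diluted in SSV or 0.01 M HCl. Parasitemia was read from Giemsa-stained tail blood smears from day 5 to day 28. Cure meant no parasitemia through day 28.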

The subject of assay [8] is Plasmodium berghei. Description: Antiplasmodial activity against Plasmodium berghei NK65 infected in Swiss Webster mice (Mus musculus) assessed as average parasitaemia at 5 mg/kg, perorally administered 1 day after infection for 3 days measured after 28 days post infection. The conditions noted are these: route oral.
The test system of assay [9] is Plasmodium berghei. Description: Antiplasmodial activity against Plasmodium berghei NK65 infected in Swiss Webster mice (Mus musculus) at 1.1 mg/kg, po. An outline of the steps: as §2
Assay [10] concerns Plasmodium berghei. In words: Antiplasmodial activity against Plasmodium berghei NK65 infected in Swiss Webster mice (Mus musculus) assessed as average parasitaemia at 1.1 mg/kg, perorally administered 1 day after infection for 3 days measured after 7 days post infection. The conditions noted are these: route oral.
Assay [11] concerns Plasmodium berghei. Description: Antiplasmodial activity against Plasmodium berghei NK65 infected in Swiss Webster mice (Mus musculus) assessed as average parasitaemia at 50 mg/kg, perorally administered 1 day after infection measured after 7 days post infection. The conditions noted are these: route oral. The procedure, abridged: (§4)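 Male Swiss Webster mice (18-20 g, ≥5/group) inoculated i.p. with 2×10^7 P. berghei NK-65 parasitized RBC, given a single oral dose (100 μl, SSV or dilute HCl vehicle); parasitemia by Giemsa-stained tail blood smears days 5–28; activity as % decrease versus untreated controls on day 5.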

Assay [12] deals with Plasmodium berghei. In words: Antiplasmodial activity against Plasmodium berghei infected in mice (Mus musculus) at 10 mg/kg, perorally administered 1 day post infection for 3 days. The settings on record: route oral.
For assay [13], the system named is Plasmodium berghei. In words: Antiplasmodial activity against Plasmodium berghei NK65 infected in Swiss Webster mice (Mus musculus) assessed as inhibition of parasitaemia at 200 mg/kg, perorally administered 1 day after infection measured after 5 days post infection. The conditions noted are these: Plasmodium berghei, NK65, route oral. An outline of the steps: as §4

Assay [14] deals with Plasmodium berghei. Description: Antiplasmodial activity against Plasmodium berghei NK65 infected in Swiss Webster mice (Mus musculus) assessed as average parasitaemia at 50 mg/kg, perorally administered 1 day after infection measured after 21 days post infection. The settings on record: route oral. The procedure, abridged:
as §4

Assay [15] has as its system Plasmodium berghei. In words: Antiplasmodial activity against Plasmodium berghei NK65 infected in Swiss Webster mice (Mus musculus) assessed as average parasitaemia at 3.3 mg/kg, perorally administered 1 day after infection for 3 days measured after 10 days post infection. The conditions noted are these: route oral.
Assay [16] relates to Plasmodium berghei. Description: Antiplasmodial activity against Plasmodium berghei NK65 infected in Swiss Webster mice (Mus musculus) assessed as average parasitaemia at 100 mg/kg, perorally administered 1 day after infection measured after 28 days post infection. The settings on record: route oral. An outline of the steps: as §4
Assay [17] deals with Plasmodium berghei. Description: Antiplasmodial activity against Plasmodium berghei NK65 infected in Swiss Webster mice (Mus musculus) assessed as average parasitaemia at 200 mg/kg, perorally administered 1 day after infection measured after 5 days post infection. The settings on record: Plasmodium berghei, NK65, route oral. An outline of the steps: as §3
For assay [18], the system named is Plasmodium berghei. Description: Antiplasmodial activity against Plasmodium berghei NK65 infected in Swiss Webster mice (Mus musculus) assessed as inhibition of parasitaemia at 100 mg/kg, perorally administered 1 day after infection measured after 5 days post infection. The settings on record: route oral. An outline of the steps:
as §4

On to `O[C@]12C=C(c3nccc4c3[nH]c3ccccc34)[C@@H]3CCN(CCCC/C=C\CC1)C[C@@]31C[C@@H]3/C=C\CCCCN3[C@H]12` [MANZAMINE A], for which the inhibition in vivo at 1.1 mg/kg in assay [1] was found to be 11.5%; in [5], 75%; in [9] it was 26.5%; in assay [10], 5.5%. Moreover, the inhibition in vivo at 5 mg/kg in assay [2] was found to be 7.8%; in assay [8], 39.3%. Besides, the Activity was found to be 56.3% in assay [3] and 14.3 days in assay [12]. In assay [4], the inhibition in vivo at 10 mg/kg was determined as 98%. The inhibition in vivo at 3.3 mg/kg in assay [6] is 25%; in assay [15], 4.3%. The inhibition in vivo at 200 mg/kg was found to be 100% in assay [7], 100% in [13] and 0% in assay [17]. Further, the values for the inhibition in vivo at 50 mg/kg in assay [11] and in assay [14] were 0% and 5.2%, respectively. Also, the inhibition in vivo at 100 mg/kg worked out at 0% in [16] and 100% in [18].
